Laboratory results: ChEMBL document CHEMBL1153954, “Promiscuous aggregate-based inhibitors promote enzyme unfolding” (J Med Chem, 2009)
Activity calls are given as the source filed them. The calls are words filed in the database; no cut-off is given here.

How the values were obtained:
[1] = target: AmpC (Escherichia coli) (UniProt Q83TT7); assay: (§1) Aggregation based inhibition of Escherichia coli AmpC assessed as solvent accessibility of AmpC peptide fragment spanning 323-332 amino acid sequence by measuring ratio of side chain surface area to random coil values per amino acid reside by hydrogen-deuterium exchange mass spectrometry relative to control; design: scale not given: the % may be the effect or the level left
Summary of the method: (§2)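 Side-chain solvent accessibility per peptide was calculated from the structure with a 1.4 Å probe radius and default atomic radii and solvation parameters. Each value is the average over residues of the side-chain surface area relative to its random-coil value. Above 50% is exposed; below 20% is buried.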

[2] = target: AmpC (Escherichia coli) (UniProt Q83TT7); assay: Aggregation based inhibition of Escherichia coli AmpC assessed as increase in deuteration of AmpC peptide fragment spanning 243-250 amino acid sequence after 8 hrs by hydrogen-deuterium exchange mass spectrometry relative to control
Summary of the method: (§3)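 AmpC β-lactamase diluted from a 215 μM stock (50 mM KPi, pH 7.0) into deuterated 50 mM MOPS in D2O, pH 7.0. Final enzyme was 0.16 μM with 100 μM aggregator (0.5% DMSO) or 16 μM without. Aggregate samples were centrifuged 16000g for 5 min and the pellet kept. Triton X-100 was added to release enzyme. Samples were quenched with ice-cold 0.1% TFA pH 2.5, digested on immobilized pepsin 5 min on ice, then analysed by chilled fast-gradient LC-MS. Deuterium uptake is centroid mass shift versus the undeuterated control, not corrected for back exchange. Ratio is inhibited over uninhibited, from three replicates.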

[3] = target: AmpC (Escherichia coli) (UniProt Q83TT7); assay: Aggregation based inhibition of Escherichia coli AmpC assessed as increase in deuteration of AmpC peptide fragment spanning 8-18 amino acid sequence after 1 hr by hydrogen-deuterium exchange mass spectrometry relative to control; summary of the method: as §3
[4] = target: AmpC (Escherichia coli) (UniProt Q83TT7); assay: as §1, with “243-250” for “323-332”; design: scale not given: the % may be the effect or the level left; summary of the method: as §2
[5] = target: AmpC (Escherichia coli) (UniProt Q83TT7); assay: Aggregation based inhibition of Escherichia coli AmpC assessed as increase in deuteration of AmpC peptide fragment spanning 42-56 amino acid sequence after 1 hr by hydrogen-deuterium exchange mass spectrometry relative to control; summary of the method: as §3
[6] = target: AmpC (Escherichia coli) (UniProt Q83TT7); assay: as §1, with “336-350” for “323-332”; design: scale not given: the % may be the effect or the level left; summary of the method: as §2
[7] = target: AmpC (Escherichia coli) (UniProt Q83TT7); assay: Aggregation based inhibition of Escherichia coli AmpC assessed as increase in deuteration of AmpC peptide fragment spanning 323-332 amino acid sequence after 1 hr by hydrogen-deuterium exchange mass spectrometry relative to control; summary of the method: as §3
[8] = target: AmpC (Escherichia coli) (UniProt Q83TT7); assay: Aggregation based inhibition of Escherichia coli AmpC assessed as increase in deuteration of AmpC peptide fragment spanning 336-350 amino acid sequence after 1 hr by hydrogen-deuterium exchange mass spectrometry relative to control; summary of the method: as §3
[9] = target: AmpC (Escherichia coli) (UniProt Q83TT7); assay: Aggregation based inhibition of Escherichia coli AmpC assessed as increase in deuteration of AmpC peptide fragment spanning 243-250 amino acid sequence after 10 mins by hydrogen-deuterium exchange mass spectrometry relative to control; summary of the method: as §3
[10] = target: AmpC (Escherichia coli) (UniProt Q83TT7); assay: Aggregation based inhibition of Escherichia coli AmpC assessed as increase in deuteration of AmpC peptide fragment spanning 132-146 amino acid sequence after 8 hrs by hydrogen-deuterium exchange mass spectrometry relative to control; summary of the method: as §3
[11] = target: AmpC (Escherichia coli) (UniProt Q83TT7); assay: as §1, with “271-289” for “323-332”; design: scale not given: the % may be the effect or the level left; summary of the method: as §2
[12] = target: AmpC (Escherichia coli) (UniProt Q83TT7); assay: Aggregation based inhibition of Escherichia coli AmpC assessed as increase in deuteration of AmpC peptide fragment spanning 109-128 amino acid sequence after 10 mins by hydrogen-deuterium exchange mass spectrometry relative to control; summary of the method: as §3
[13] = target: AmpC (Escherichia coli) (UniProt Q83TT7); assay: Aggregation based inhibition of Escherichia coli AmpC assessed as increase in deuteration of AmpC peptide fragment spanning 271-289 amino acid sequence after 1 hr by hydrogen-deuterium exchange mass spectrometry relative to control; summary of the method: as §3
[14] = target: AmpC (Escherichia coli) (UniProt Q83TT7); assay: Aggregation based inhibition of Escherichia coli AmpC assessed as increase in deuteration of AmpC peptide fragment spanning 132-146 amino acid sequence after 10 mins by hydrogen-deuterium exchange mass spectrometry relative to control; summary of the method: as §3
[15] = target: AmpC (Escherichia coli) (UniProt Q83TT7); assay: Aggregation based inhibition of Escherichia coli AmpC assessed as increase in deuteration of AmpC peptide fragment spanning 105-128 amino acid sequence after 1 hr by hydrogen-deuterium exchange mass spectrometry relative to control; summary of the method: as §3
[16] = target: AmpC (Escherichia coli) (UniProt Q83TT7); assay: Aggregation based inhibition of Escherichia coli AmpC assessed as increase in deuteration of AmpC peptide fragment spanning 8-18 amino acid sequence after 10 mins by hydrogen-deuterium exchange mass spectrometry relative to control; summary of the method: as §3
[17] = target: AmpC (Escherichia coli) (UniProt Q83TT7); assay: as §1, with “291-322” for “323-332”; design: scale not given: the % may be the effect or the level left; summary of the method: as §2
[18] = target: AmpC (Escherichia coli) (UniProt Q83TT7); assay: Inhibition of Escherichia coli AmpC assessed as induction of protein unfolding measured by trypsin mediated degradation of compound-AmpC enzyme complex at 100 uM after 4 hrs by gel electrophoresis
Summary of the method: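 AmpC (0.5 μM) was preincubated 5 min with or without 100 μM aggregator in 50 mM KPi, pH 7.0, 1% DMSO final. Trypsin (0.01 or 0.025 mg/mL) was then added, and digestion ran at room temperature for 0, 15, 30 min, 1 h or 4 h. Samples were boiled in DTT-containing loading buffer and the AmpC band was followed by SDS-PAGE.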

[19] = target: AmpC (Escherichia coli) (UniProt Q83TT7); assay: Aggregation based inhibition of Escherichia coli AmpC assessed as increase in deuteration of AmpC peptide fragment spanning 42-56 amino acid sequence after 8 hrs by hydrogen-deuterium exchange mass spectrometry relative to control; summary of the method: as §3
[20] = target: AmpC (Escherichia coli) (UniProt Q83TT7); assay: as §1, with “109-128” for “323-332”; design: scale not given: the % may be the effect or the level left; summary of the method: as §2
[21] = target: AmpC (Escherichia coli) (UniProt Q83TT7); assay: Aggregation based inhibition of Escherichia coli AmpC assessed as increase in deuteration of AmpC peptide fragment spanning 132-146 amino acid sequence after 1 hr by hydrogen-deuterium exchange mass spectrometry relative to control; summary of the method: as §3
[22] = target: AmpC (Escherichia coli) (UniProt Q83TT7); assay: Aggregation based inhibition of Escherichia coli AmpC assessed as increase in deuteration of AmpC peptide fragment spanning 323-332 amino acid sequence after 8 hrs by hydrogen-deuterium exchange mass spectrometry relative to control; summary of the method: as §3
[23] = target: AmpC (Escherichia coli) (UniProt Q83TT7); assay: Aggregation based inhibition of Escherichia coli AmpC assessed as increase in deuteration of AmpC peptide fragment spanning 291-322 amino acid sequence after 8 hrs by hydrogen-deuterium exchange mass spectrometry relative to control; summary of the method: as §3
[24] = target: AmpC (Escherichia coli) (UniProt Q83TT7); assay: as §1, with “132-146” for “323-332”; design: scale not given: the % may be the effect or the level left; summary of the method: as §2
[25] = target: AmpC (Escherichia coli) (UniProt Q83TT7); assay: as §1, with “8-18” for “323-332”; design: scale not given: the % may be the effect or the level left; summary of the method: as §2
[26] = target: AmpC (Escherichia coli) (UniProt Q83TT7); assay: Aggregation based inhibition of Escherichia coli AmpC assessed as increase in deuteration of AmpC peptide fragment spanning 336-350 amino acid sequence after 8 hrs by hydrogen-deuterium exchange mass spectrometry relative to control; summary of the method: as §3
[27] = target: AmpC (Escherichia coli) (UniProt Q83TT7); assay: Aggregation based inhibition of Escherichia coli AmpC assessed as increase in deuteration of AmpC peptide fragment spanning 8-18 amino acid sequence after 8 hrs by hydrogen-deuterium exchange mass spectrometry relative to control; summary of the method: as §3
[28] = target: AmpC (Escherichia coli) (UniProt Q83TT7); assay: Aggregation based inhibition of Escherichia coli AmpC assessed as increase in deuteration of AmpC peptide fragment spanning 109-128 amino acid sequence after 8 hrs by hydrogen-deuterium exchange mass spectrometry relative to control; summary of the method: as §3
[29] = target: AmpC (Escherichia coli) (UniProt Q83TT7); assay: Aggregation based inhibition of Escherichia coli AmpC assessed as increase in deuteration of AmpC peptide fragment spanning 42-56 amino acid sequence after 10 mins by hydrogen-deuterium exchange mass spectrometry relative to control; summary of the method: as §3
[30] = target: AmpC (Escherichia coli) (UniProt Q83TT7); assay: Aggregation based inhibition of Escherichia coli AmpC assessed as increase in deuteration of AmpC peptide fragment spanning 109-128 amino acid sequence after 1 hr by hydrogen-deuterium exchange mass spectrometry relative to control; summary of the method: as §3
[31] = target: AmpC (Escherichia coli) (UniProt Q83TT7); assay: Aggregation based inhibition of Escherichia coli AmpC assessed as increase in deuteration of AmpC peptide fragment spanning 336-350 amino acid sequence after 10 mins by hydrogen-deuterium exchange mass spectrometry relative to control; summary of the method: as §3
[32] = target: AmpC (Escherichia coli) (UniProt Q83TT7); assay: Aggregation based inhibition of Escherichia coli AmpC assessed as increase in deuteration of AmpC peptide fragment spanning 105-128 amino acid sequence after 10 mins by hydrogen-deuterium exchange mass spectrometry relative to control; summary of the method: as §3
[33] = target: AmpC (Escherichia coli) (UniProt Q83TT7); assay: Aggregation based inhibition of Escherichia coli AmpC assessed as increase in deuteration of AmpC peptide fragment spanning 105-128 amino acid sequence after 8 hrs by hydrogen-deuterium exchange mass spectrometry relative to control; summary of the method: as §3
[34] = target: AmpC (Escherichia coli) (UniProt Q83TT7); assay: Aggregation based inhibition of Escherichia coli AmpC assessed as increase in deuteration of AmpC peptide fragment spanning 291-322 amino acid sequence after 10 mins by hydrogen-deuterium exchange mass spectrometry relative to control; summary of the method: as §3
[35] = target: AmpC (Escherichia coli) (UniProt Q83TT7); assay: Aggregation based inhibition of Escherichia coli AmpC assessed as increase in deuteration of AmpC peptide fragment spanning 271-289 amino acid sequence after 10 mins by hydrogen-deuterium exchange mass spectrometry relative to control; summary of the method: as §3
[36] = target: AmpC (Escherichia coli) (UniProt Q83TT7); assay: as §1, with “42-56” for “323-332”; design: scale not given: the % may be the effect or the level left; summary of the method: as §2
[37] = target: AmpC (Escherichia coli) (UniProt Q83TT7); assay: as §1, with “105-128” for “323-332”; design: scale not given: the % may be the effect or the level left; summary of the method: as §2
[38] = target: AmpC (Escherichia coli) (UniProt Q83TT7); assay: Aggregation based inhibition of Escherichia coli AmpC assessed as increase in deuteration of AmpC peptide fragment spanning 271-289 amino acid sequence after 8 hrs by hydrogen-deuterium exchange mass spectrometry relative to control; summary of the method: as §3
[39] = target: AmpC (Escherichia coli) (UniProt Q83TT7); assay: Aggregation based inhibition of Escherichia coli AmpC assessed as increase in deuteration of AmpC peptide fragment spanning 323-332 amino acid sequence after 10 mins by hydrogen-deuterium exchange mass spectrometry relative to control; summary of the method: as §3
[40] = target: AmpC (Escherichia coli) (UniProt Q83TT7); assay: Aggregation based inhibition of Escherichia coli AmpC assessed as increase in deuteration of AmpC peptide fragment spanning 291-322 amino acid sequence after 1 hr by hydrogen-deuterium exchange mass spectrometry relative to control; summary of the method: as §3

Chain of AmpC (Escherichia coli) (Q83TT7 as listed by the source): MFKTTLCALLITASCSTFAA

`CC(=O)c1c(O)c(C)c(O)c(Cc2c(O)c3c(c(C(=O)/C=C/c4ccccc4)c2O)OC(C)(C)C=C3)c1O` showed an Activity [1] of 11.8%, a fold change (FC) [2] of 1.7 and a fold change (FC) [3] of 2.3. It also gave an Activity [4] of 20.7%, a fold change (FC) [5] of 2.7 and an Activity [6] of 21.6%. It also gave a fold change (FC) [7] of 3, a fold change (FC) [8] of 3.7 and a fold change (FC) [9] of 1.2. The fold change (FC) [10] was 3.4, the Activity [11] was 40.7% and the fold change (FC) [12] was 1.5. The fold change (FC) [13] was 2.6, the fold change (FC) [14] was 2.6 and the fold change (FC) [15] was 2.6. The fold change (FC) [16] was 1.3, the Activity [17] was 22.3% and the Activity [18] was “Active”. The fold change (FC) [19] was 1.8, the Activity [20] was 36.9% and the fold change (FC) [21] was 4.2. The fold change (FC) [22] was 2.7, the fold change (FC) [23] was 1.8 and the Activity [24] was 34.8%. The Activity [25] was 35.7%, the fold change (FC) [26] was 2 and the fold change (FC) [27] was 2.5. The fold change (FC) [28] was 1.6, the fold change (FC) [29] was 1.9 and the fold change (FC) [30] was 2.5. The fold change (FC) [31] was 1.7, the fold change (FC) [32] was 1.6 and the fold change (FC) [33] was 1.8. For the same molecule, the fold change (FC) [34] was 1.6, the fold change (FC) [35] was 1.4 and the Activity [36] was 44.7%. For the same molecule, the Activity [37] was 31.3%, the fold change (FC) [38] was 1.4 and the fold change (FC) [39] was 1.3. It also gave a fold change (FC) [40] of 2.5.
